This excerpt belongs to a sample that is enriched for hits.
eIF2B yeast act: modulators of yeast eIF2B activity | S. cerevisiae eIF2B-epsilon R284H, GCN4-lacZ luminescence | inhibition, % at 25 µM (by protocol) | actives 0.91% (n = 27,000) | AID 688;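 active = mutant luminescence inhibited past about 50% while wild type luminescence and mutant growth stay under set limits, limit read from the data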
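material = yeast eIF2B-epsilon R284H mutant carrying GCN4–beta-galactosidase fusion | schedule = 16 h growth with compound at 30 °C, 90 min Beta-Glo step | measured by = luminescence and A595 | compound dosing = one concentration, 25 µM, 0.25% DMSO | read-out basis = % inhibition of reporter signal and growth versus controls | buffer or medium = YPD medium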
* hit, by the source's call.

SMILES	eIF2B yeast act
Cc1sc2c(=O)n3c(nc2c1C(=O)NC1CCCCC1)CCCCC3	-8.3
O=C(NCC(c1ccc(F)cc1)N1CCOCC1)c1ccc(Br)o1 (stereo not drawn)	-17.7
CCOC(=O)C(=O)Nc1nnc(C2CCCCC2)s1	16.7
O=C(CSc1nc2ccccc2s1)Nn1cnnc1	17.0
Cn1cc(-c2nnc(-c3ccccc3)o2)c2ccccc21	10.5
C=CCc1c(C)nc(SC(C)C)[nH]c1=O	52.5*
Cc1nc2sc3c(c2c(=O)[nH]1)CCC3	20.9
COC(=O)c1cn(CCOc2ccccc2OC)c2ccccc12	7.1
COc1ccccc1CNC(=O)CN(c1ccc(C)cc1)S(=O)(=O)c1c(C)nn(C)c1C	51.0*
O/N=C(\c1ccc(Cl)cc1Cl)c1ncc(C(F)(F)F)cc1Cl	16.7
COC(=O)c1cn(CCOc2ccccc2)c2ccccc12	61.3*
CC1(C)CC(=O)c2cc(OCC(=O)NCCCN3CCN(c4ccccc4F)CC3)ccc2O1	51.5*
COc1ccc(-n2nc(C(=O)Nc3ccc4c(c3)OCO4)c3ccccc3c2=O)c(OC)c1	-17.0
CCCC(=O)C1=C(O)C(C(=O)OC)C(C)(C)CC1=Nc1ccncc1 (stereo not drawn)	0.1
COC(=O)c1ccccc1NC(=O)CSc1nnc(CNS(=O)(=O)c2ccc(C)cc2)n1C	12.6
Cc1cc(NC(=O)c2noc3c2CCCCC3)no1	0.7
CCc1ccc(NC(=O)N(CCCN2CCOCC2)C(C)c2cc3cccc(OC)c3o2)cc1 (stereo not drawn)	24.3
O=C(CN(C1CCCCC1)S(=O)(=O)c1ccc(Cl)cc1)NCCCO	40.1
Cc1ccc(OCC(=O)N2CCN(C(=O)c3cccs3)CC2)cc1	10.6
C=CCSc1nnc2c(n1)OC(c1cccnc1)N(C(C)=O)c1ccccc1-2 (stereo not drawn)	54.6*
O=C1c2ccccc2C(=O)N1CCc1nc2ccccc2c(=O)n1CCCn1ccnc1	22.5
CCOCCCNC(=O)c1c[nH]c2ccc(C)cc2c1=O	52.3*
N#Cc1c2n(c3c(=O)n(Cc4ccccc4)cnc13)CCCC2	20.2
N#Cc1c(/N=C/c2cccs2)sc2c1CCC2	-13.8
CCC(NS(=O)(=O)c1ccc(C)cc1)C(=O)Nc1ccc(NC(C)=O)cc1 (stereo not drawn)	14.1
SMILES	eIF2B yeast act
CCCCSc1nc2sc3c(c2c(=O)[nH]1)CCC3	15.8
CCOc1cccc2cc(-c3csc(NC(=O)CCC(=O)N4CCN(C)CC4)n3)c(=O)oc12	23.3
COc1ccc2c(c1)CCc1c(C(=O)NCc3cccnc3)noc1-2	60.0*
COc1cc(NS(=O)(=O)c2ccc(Cl)cc2)c(C(=O)O)cc1OC	16.9
c1ccc(-c2cc(-c3nn4c(-c5ccco5)nnc4s3)c3ccccc3n2)cc1	71.7*
COC(=O)CSc1snnc1-c1ccc(Cl)cc1Cl	-34.3
COc1cc(S(=O)(=O)N2CCCCC2)ccc1NC(C)=O	22.5
Nn1c(CSc2nc3ccccc3o2)nnc1CSc1nc2ccccc2o1	60.9*
CCCC(CCC(=O)NC1CCCCC1)C(=O)O (stereo not drawn)	91.1*
O=C(CSc1nc(-c2ccncc2)nn1CC(=O)N1CCCCC1)NC1CCCC1	9.7
CCOC(=O)N1CCN(C(=O)NC2CCCCC2)CC1	-37.8
Cc1ccc(C)c(N(C)S(=O)(=O)c2cccc3nsnc23)c1	2.8
c1ccc2[nH]c(CN3CCCCCC3)nc2c1	1.4
CCCCN(CCCC)C(=O)c1ccccc1NC(=O)CN1C(=O)c2ccccc2C1=O	14.5
O=C(NCC1CCCO1)C1CC(c2ccc(Cl)c(Cl)c2)=NO1 (stereo not drawn)	-1.2
CC1(C)CC(=O)c2cc(OCC(=O)N3CCOCC3)ccc2O1	27.3
CCOc1ccc(-n2nc(C(=O)N3CCOCC3)c3ccccc3c2=O)cc1	58.9*
Cc1cccc(NC(=O)Cn2c(C)c(C#N)c3ccccc32)c1C	14.8
Cc1nc2sc(C(c3ccc(Cl)cc3)N3CCN(c4ccccc4F)CC3)c(O)n2n1 (stereo not drawn)	19.4
C=CCn1c(N)cc(=O)nc1SCC(=O)Nc1ccccc1	57.8*
CC(=O)Nc1ccc(C(=O)N2CCN(C(=O)c3ccco3)CC2)cc1	12.7
CCOc1ccccc1N1CCN(S(=O)(=O)c2cccc3nsnc23)CC1	-2.1
Cc1cc(C(=O)Nc2nnc(-c3ccccc3)s2)no1	6.5
Cc1ccc(CN(CC(=O)NCCc2ccccc2)C(=O)CCCC(=O)Nc2cc(C)on2)cc1	17.7
CCN(CC)S(=O)(=O)c1cc(C(=O)n2cccn2)c(Cl)cc1Cl	6.7
COC(=O)c1cccc(CSc2nnc(C)s2)c1	25.2
COc1ccc(OCC(=O)NCc2cccnc2)cc1	11.8
COc1ccc(CNC(=O)C2CC(=O)N(c3ccc(OCC(=O)N4C(C)CCCC4C)cc3)C2)cc1 (stereo not drawn)	25.9
